Only some compounds are listed: those with a hit (about 2.9% of all), similar ones and a draw of the others.
ATG4B inh – inhibitors of human ATG4B cysteine protease; Q9Y4P1; ATG4B cleavage of LC3-PLA2, NBD-HPC fluorescence, 1 h; inhibition, % at 8.33 µM; 340,000 compounds, 0.51% hits; AID 504462; in the data active = inhibition above about 40%
Target sequence (Q9Y4P1 whole entry, looked up): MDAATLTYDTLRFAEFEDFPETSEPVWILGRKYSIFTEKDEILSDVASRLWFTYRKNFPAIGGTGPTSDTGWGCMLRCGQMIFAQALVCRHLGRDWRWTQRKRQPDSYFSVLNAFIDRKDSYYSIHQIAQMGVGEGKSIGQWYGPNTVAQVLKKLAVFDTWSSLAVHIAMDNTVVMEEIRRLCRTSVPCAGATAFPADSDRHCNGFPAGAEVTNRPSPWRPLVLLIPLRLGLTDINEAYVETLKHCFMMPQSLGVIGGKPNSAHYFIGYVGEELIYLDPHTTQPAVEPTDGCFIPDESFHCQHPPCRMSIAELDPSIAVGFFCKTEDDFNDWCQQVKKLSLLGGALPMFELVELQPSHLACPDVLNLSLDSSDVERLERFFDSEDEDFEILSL
Dynein transport – blocks dynein driven cargo transport along microtubules. 3617.4 mouse cells, GR-EGFP nuclear translocation imaging; test concentration mostly 20 µM; stimulated with dexamethasone, 1 µM; active compounds read low. z-score, hits read low. 220,000 compounds, 0.47% hits;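 active = plate z-score of nuclear minus cytoplasmic receptor signal below a set negative limit, without overly bright fluorescence or cell loss, cut at about -3.5 in these data, passing the limit was not always enough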;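 also: z-score of nuclear minus cytoplasmic ring GR-EGFP intensity difference per well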
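Buffer or medium – tet-free medium with charcoal-stripped serum · Signal – automated 10x imaging of fixed Hoechst-stained cells · Also added – dexamethasone agonist, 1.0 µM final, for 30 min · Incubation – induction 48 h, compound 1 h, agonist 30 min · Read-out – GR-EGFP nuclear translocation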
MEKK2wt PB1 HTS – raises or lowers MEK5 binding to wildtype human MEKK2 PB1 domain. Q9Y2U5. bead flow cytometry, Alexa488-MEK5 binding to MEKK2 WT; actives lie on both sides. binding response (% of control), % at 10 µM. 290,000 compounds, 1.1% hits. AID 1531; in the data active = binding response below about 67% or above about 130%
Beta2AR agonist – human beta-2 adrenergic receptor agonism by FAP. P07550. Am2.2-beta2AR cells, FAP receptor internalization, flow cytometry. response, % (concentration not given with the values). 340,000 compounds, 0.43% hits. AID 504454;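 active = response above a set limit, near 3 SD of response in nonfluorescent compounds, cut at about 42% in these data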
MEKK3 PB1 HTS – raises or lowers MEK5 binding to the human MEKK3 PB1 domain; Q99759; bead-based flow cytometry, Alexa488-MEK5 binding to MEKK3; actives lie on both sides; 0 = blocked by unlabeled MEK5, 100 = vehicle; binding response (% of control), % at 10 µM; 290,000 compounds, 1.4% hits; AID 1529;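 active = binding response more than 3 SD above or below the average of its plate-row segment, actives on both sides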;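 also: Alexa488 bead fluorescence after subtracting the streptavidin-only scavenger bead signal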
MEKK2 mut-MEK5 – signal of MEK5 binding to mutant human MEKK2 PB1 domain. AID 1530. percent response, % at 10 µM. bead flow cytometry, Alexa488-MEK5 binding to MEKK2 mutant. 290,000 compounds, 0.35% hits; in the data active = percent response above about 24%, passing the limit was not always enough
MEKK2wt confirm – raises or lowers MEK5 binding to wildtype human MEKK2, retest; shares compounds with MEKK3 PB1 HTS; bead flow cytometry, Alexa488-MEK5 binding to MEKK2 WT; actives lie on both sides; binding response (% of control), % at 10 µM; 5,900 compounds, 2.4% hits; AID 1892; in the data active = binding response below about 16% or above about 210%; inactive = in between
MEKK2mut confirm – signal of MEK5 binding to mutant human MEKK2, retest. shares compounds with MEKK3 PB1 HTS. bead flow cytometry, Alexa488-MEK5 binding to MEKK2 mutant. percent response, % at 10 µM. 5,900 compounds, 2% hits. AID 1893; in the data active = percent response mostly above about 71%, no sharp cut-off; inactive = mostly below about 38%;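 also: higher means compound restores mutant binding toward wildtype level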
MEKK3-MEK5 inh – MEKK3-MEK5 PB1 inhibition, single concentration confirmation; shares compounds with MEKK3 PB1 HTS; bead flow cytometry, Alexa488-MEK5 binding to MEKK3; active compounds read low; binding response (% of control), % at 10 µM; 5,900 compounds, 1.8% hits;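 active = binding response below 72% of control, or above a set upper limit, though filed actives all read lower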;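 also: 100% = DMSO only wells and 0% = binding blocked by excess unlabeled MEK5; lower values mean stronger disruption of MEK5 binding to MEKK3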
Starred values were filed as active, the others as inactive; [ ] = another dose, or the depositor's remark.

CCOC(=O)CC(NC(=O)c1cc2cccc(OC)c2oc1=O)c1cccc([N+](=O)[O-])c1 (stereo unspecified) was read as ATG4B inh -13, Dynein transport 0.92, MEKK2wt PB1 HTS 102, Beta2AR agonist 11, MEKK3 PB1 HTS 135*, MEKK2 mut-MEK5 0, MEKK2wt confirm 102, MEKK2mut confirm 1 and MEKK3-MEK5 inh 104.
C=CCNC(=O)c1cc2cccc(OC)c2oc1=O was read as ATG4B inh -7, Dynein transport 0.39, MEKK2wt PB1 HTS 113, Beta2AR agonist 1, MEKK3 PB1 HTS 128*, MEKK2 mut-MEK5 0, MEKK2wt confirm 114, MEKK2mut confirm 8 and MEKK3-MEK5 inh 109.
For Fc1ccc(NC(=S)NC2CC3CCCC(C2)N3Cc2cccs2)cc1 (stereo unspecified) the results were ATG4B inh 6, Dynein transport 0.58, MEKK2wt PB1 HTS 90, Beta2AR agonist -4, MEKK3 PB1 HTS 92 and MEKK2 mut-MEK5 -8.
For CSc1ccccc1OCc1cc(C(=O)N(C)C2CCCc3ccccc32)no1 (stereo unspecified) the results were ATG4B inh 23, MEKK2wt PB1 HTS 106, Beta2AR agonist -5, MEKK3 PB1 HTS 106 and MEKK2 mut-MEK5 4.
CCOc1ccc(NC(=O)CN2CCN(CC(=O)Nc3cc(OC)cc(OC)c3)CC2)cc1 was read as ATG4B inh -10, Dynein transport -0.16, MEKK2wt PB1 HTS 115, Beta2AR agonist 12, MEKK3 PB1 HTS 113, MEKK2 mut-MEK5 25*, MEKK2wt confirm 105, MEKK2mut confirm -3 and MEKK3-MEK5 inh 104.
`Cc1cc(C)n(C(=O)c2c([N+](=O)[O-])c(C)nn2C)n1` gave ATG4B inh 0, Dynein transport 0.45, MEKK2wt PB1 HTS 99, Beta2AR agonist 5, MEKK3 PB1 HTS 96 and MEKK2 mut-MEK5 1.
Screening C[C@@H](c1ccccc1)N1C[C@H]2CCCN2c2cc(Br)ccc2S1(=O)=O returned ATG4B inh -10 and Beta2AR agonist 3.
Screening CC1CCN(C(=O)Cn2c3ccc(F)cc3c3nc4n(c(=O)c32)CCCS4)CC1 returned ATG4B inh -2, MEKK2wt PB1 HTS 104, Beta2AR agonist -9, MEKK3 PB1 HTS 102 and MEKK2 mut-MEK5 10.
For CCc1ccc(Nc2n[n+](-c3ccccc3)c(-c3ccc(SC)cc3)s2)cc1 the results were ATG4B inh 8, MEKK2wt PB1 HTS 195*, Beta2AR agonist 0, MEKK3 PB1 HTS 108, MEKK2 mut-MEK5 35*, MEKK2wt confirm 180, MEKK2mut confirm 53 and MEKK3-MEK5 inh 108.
O=C(NCCCn1ccnc1)c1cc(Cl)cc(Cl)c1 was read as ATG4B inh -1, MEKK2wt PB1 HTS 114, Beta2AR agonist -8, MEKK3 PB1 HTS 108 and MEKK2 mut-MEK5 8.
Cc1cc(C)nc(SCC(=O)N2CCOCC2)n1 was read as ATG4B inh 4, Dynein transport 1.2, MEKK2wt PB1 HTS 96, Beta2AR agonist -4, MEKK3 PB1 HTS 97 and MEKK2 mut-MEK5 -5.
COc1ccc(C(=O)NCc2nnc(SCC(=O)Nc3ccccc3F)o2)cc1 was read as ATG4B inh 7, Dynein transport -0.82, MEKK2wt PB1 HTS 3.0*[inhibitor], Beta2AR agonist -2, MEKK3 PB1 HTS 3.0*[inhibitor], MEKK2 mut-MEK5 -67, MEKK2wt confirm 105, MEKK2mut confirm 5 and MEKK3-MEK5 inh 102.
Screening S=C(NCCCN1CCN(CCCNC(=S)NC2CCCCC2)CC1)NC1CCCCC1 returned ATG4B inh -3 and Beta2AR agonist -3.
CC(=O)c1cc(Cl)ccc1OC(=O)c1ccco1 was read as ATG4B inh 3, Dynein transport -0.75, MEKK2wt PB1 HTS 99, Beta2AR agonist -3, MEKK3 PB1 HTS 101 and MEKK2 mut-MEK5 1.
For O=C(CCCN1C(=O)c2ccccc2C1=O)N1CCc2ccccc2C1 the results were ATG4B inh -4, Dynein transport -0.26, MEKK2wt PB1 HTS 99, Beta2AR agonist -2, MEKK3 PB1 HTS 99 and MEKK2 mut-MEK5 -5.
`Cc1cc(C)cc(NC(=O)CN2CCC(NC(=O)c3ccccc3F)CC2)c1` gave ATG4B inh 1, MEKK2wt PB1 HTS 135*, Beta2AR agonist 1, MEKK3 PB1 HTS 104, MEKK2 mut-MEK5 8, MEKK2wt confirm 117, MEKK2mut confirm 6 and MEKK3-MEK5 inh 101.
`O=C(Cc1c[nH]c2ccccc12)N1CCc2ccccc21` gave ATG4B inh -3, Dynein transport 1.3, MEKK2wt PB1 HTS 1.0*[inhibitor], Beta2AR agonist -9, MEKK3 PB1 HTS 2.0*[inhibitor], MEKK2 mut-MEK5 -42, MEKK2wt confirm 100, MEKK2mut confirm -3 and MEKK3-MEK5 inh 105.
COc1ccccc1NC(=O)N1CCN(Cc2ccc3c(c2)OCO3)CC1 was read as ATG4B inh -6, Dynein transport 0.64, MEKK2wt PB1 HTS 99, Beta2AR agonist -5, MEKK3 PB1 HTS 96 and MEKK2 mut-MEK5 -6.
`N#Cc1ccc(NC(=S)NCCN2CCOCC2)cc1` gave ATG4B inh -36, Dynein transport 0.028, MEKK2wt PB1 HTS 95, Beta2AR agonist -3, MEKK3 PB1 HTS 104 and MEKK2 mut-MEK5 -9.
CCOc1ccc(CCN2C(=O)C(=O)N([C@H](CCCN(C)Cc3ccccc3)CNCc3ccccc3)C[C@@H]2C(C)C)cc1 was read as Dynein transport 3.7, MEKK2wt PB1 HTS 105, MEKK3 PB1 HTS 96 and MEKK2 mut-MEK5 5.
For C#CCOCCOCCOCCNc1nc(N2CCN(C(=O)[C@H]([C@@H](C)CC)n3cc([C@@H](N)CC(C)C)nn3)CC2)nc(N2CCN(C(=O)[C@H](Cc3cc4ccccc4[nH]3)n3cc([C@@H](N)C(C)CC)nn3)CC2)n1 (stereo partly specified) the results were Dynein transport -0.44, MEKK2wt PB1 HTS 184*, MEKK3 PB1 HTS 61, MEKK2 mut-MEK5 37*, MEKK2wt confirm 227*, MEKK2mut confirm 90* and MEKK3-MEK5 inh 106.
For CCN(CC)CCCN(C(=O)c1ccc(F)cc1)c1nc(-c2ccc(OC)cc2)cs1 the results were ATG4B inh -3, MEKK2wt PB1 HTS 141*, Beta2AR agonist 4, MEKK3 PB1 HTS 113, MEKK2 mut-MEK5 24*, MEKK2wt confirm 138, MEKK2mut confirm 19 and MEKK3-MEK5 inh 103.
